In the library only some 5.9% were active in any assay of this set; here they are far more common.
HUVEC prolif 384 = inhibitors of HUVEC proliferation, primary screen, cell-based, 384-well. CellTiter-Glo luminescence, 72 h; hits give low values. viability, % at 10 µM (by protocol). hit rate 1.1% among 86,000. AID 648, 2007;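 active = viability at or below 30%; inactive = viability above 30%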;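 note: 100% = median luminescence of DMSO-only cell control wells on each plate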
Lung fibro prol = antiproliferative effect on LL 47 fibroblasts – human, LL 47 cells, CellTiter-Glo luminescence, primary screen; hit rate 1.1% among 85,000; viability, % at 10 µM; LL 47 human lung fibroblast viability, ATP luminescence; hits give low values;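 active = viability at or below 50% in the single dose screen; inactive = viability above 50%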;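 note: compound exposure lasted 72 h before the ATP readout; 100% = median luminescence of untreated cell-only wells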
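Assay system: human lung fibroblast line LL 47, low passage. Input: 1,150 fibroblasts seeded per well. Times: overnight cell rest, 72 h compound treatment at 37 °C. Evaluation: % viability of median cell-only signal. Technique: luminescent ATP detection, CellTiter-Glo. Control set: cell-only wells, no compound.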
PTK2B oligo ant = antagonists of Pyk2 self-association, primary screen, Q293 cells, FERM NanoBiT luminescence, HTS | hits give low values | z-score (the deposit names both 25 µM and 10 µM) | hit rate 0.83% among 99,000 | AID 1347419, 2020;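 active = Z-score of -3 or lower, scaled per plate to the spread of control and sample wells; inactive = z-score above -3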;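 note: negative z-score means lost luminescence so less FERM oligomerization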
H69AR growth 86K = proliferation blockers of H69AR lung cancer cells, primary screen, cell-based, human, 86K library; H69AR lung tumor viability, ATP luminescence, 72 h; hits give low values; AID 598, 2007; viability, % at 10 µM; hit rate 6% among 85,000;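 active = viability at or below 40%; inactive = viability above 40%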;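 note: multidrug resistant small cell line overexpressing MRP-1 efflux transporter; 100% = mean luminescence of untreated control wells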
Jurkat viability = cytotoxicity toward Jurkat T cells, primary screen, cytotoxicity control, cell-based, Jurkat E6.1, 60K MLSMR library; Jurkat E6.1 viability, ATP luminescence, 48 h; hit rate 1.2% among 56,000; inhibition, % at 4 µM;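 active = inhibition above the mean inhibition of all tested compounds plus 3 SD, cut at about 28% in these data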
MT1-MMP txn act = MT1-MMP promoter reporter activation – cell-based, luciferase luminescence, primary screen. HT1080 MT1-MMP promoter luciferase reporter, overnight; hits give high values. activation factor at 10 µM. hit rate 0.16% among 86,000. AID 750, 2007;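 active = activation factor of at least 2 for MT1-MMP transcription at 10 µM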
The depositor's hits bear a star; . = no result shown.

SMILES	HUVEC prolif 384	Lung fibro prol	PTK2B oligo ant	H69AR growth 86K	Jurkat viability	MT1-MMP txn act
COC(=O)c1ccccc1NC(=O)Cn1c(-c2nonc2N)nc2ccccc21	22.5*	47.0*	0.12	8.2*	61.1*	0.9
COc1ccccc1OCC(=O)Nc1cccc(-c2nc3ccccc3o2)c1	49.5	108.5	-1.04	77.7	-3.8	1.2
O=C(Nc1cccc(Cl)c1)c1ccc(-n2cncn2)c([N+](=O)[O-])c1	.	.	-1.18	.	.	.
CC(=O)Oc1ccc2ccccc2c1C(NC(=O)Cc1ccccc1)c1ccccc1Cl (centres undefined)	.	.	-4.41*	.	.	.
CCOc1ccc(-c2nnc(NC(=O)c3ccc(OCC(C)C)c(OC)c3)o2)cc1	19.4*	54.3	-0.14	29.0*	1.4	1.3
COc1ccccc1-c1nnc(NC(=O)c2ccc(S(=O)(=O)N(C)Cc3ccccc3)cc2)o1	17.2*	67.4	.	22.0*	11.8	1.1
O=C(c1cn(-c2ccccc2)nc1-c1cccs1)N1CCOCC1	92.5	96.2	0.71	96.8	.	1.2
O=C(NCCc1ccccc1)c1cccs1	95.4	94.1	-0.09	98.7	.	.
Cc1ccccc1OCCCN1C(=O)C(=O)c2cccc(C)c21	74.5	81.3	.	16.7*	-5.4	0.9
Cc1cccc2c1CC(C)(C)NC2=C(C#N)C#N	.	.	-0.06	.	.	.
O=c1/c(=C\c2cccnc2)sc2nc3ccccc3n12	84.0	103.1	0	73.3	-3.1	.
c1ccc(-c2nc(NCCCn3ccnc3)c3oc4ccccc4c3n2)cc1	54.1	88.2	-1.93	17.9*	.	1.1
COC(=O)c1ccc(C)c(NS(=O)(=O)c2ccc(C)c([N+](=O)[O-])c2)c1	.	.	0.53	.	.	.
CCOC(=O)C1CCCN(C(=O)c2cc3c(-c4cccc(OC)c4)nn(C)c3s2)C1 (centres undefined)	72.7	94.8	-0.58	21.7*	79.1*	0.9
CCCOC1OC(=O)c2c1ccc(OC)c2OC (centres undefined)	.	.	1.34	.	.	.
CCOC(=O)c1ccc2c(c1)nc(SCC(=O)c1cc3ccccc3o1)n2CC	90.5	90.6	0.15	58.6	.	1.2
Cc1nc2oc3c(NCC4CCCO4)ncnc3c2c2c1COC(C)(C)C2 (centres undefined)	.	.	-0.13	.	-3.2	0.9
CCOC(=O)C1CCN(C(=O)CC(NS(=O)(=O)c2ccc(OC)cc2)C(C)C)CC1 (centres undefined)	91.3	94.3	-0.14	82.5	-0.1	1.1
COc1ccc(-c2nnc(NC(=O)C(C)C)o2)cc1	93.0	95.2	.	86.1	-2.0	1.1
COc1ccc(C2CC(c3c(-c4ccccc4)c4cc(Cl)ccc4[nH]c3=O)=NN2S(C)(=O)=O)cc1 (centres undefined)	62.9	79.1	-0.53	14.0*	.	1.1
COc1ccc(NC(=O)C2=C(C)C(=O)OC23CCC(C)CC3)cc1Cl (centres undefined)	84.7	89.9	0.01	83.9	.	1.1
c1ccc(-n2ncc3c(N4CCN(c5ccccn5)CC4)nc(N4CCCCC4)nc32)cc1	97.3	101.0	.	83.5	0.4	1
Cc1nnsc1NC(=O)OCc1ccc(C(C)(C)C)cc1	.	.	0.77	.	.	.
N#CC1=C(N)C(C#N)(C#N)C(c2cccnc2)C2CCCC=C12 (centres undefined)	71.6	84.7	.	97.4	-4.5	1.3
O=C(CC1(O)C(=O)N(Cc2ccccc2)c2ccccc21)c1ccc2c(c1)OCO2 (centres undefined)	93.0	100.1	-0.31	76.4	.	1
SMILES	HUVEC prolif 384	Lung fibro prol	PTK2B oligo ant	H69AR growth 86K	Jurkat viability	MT1-MMP txn act
CC1=Nc2ccccc2/C1=C/c1sc(=N)n(-c2nccs2)c1O	51.7	52.5	0	2.9*	.	0.9
COc1ccccc1Nc1nnc(SCC(=O)c2cc(C)n(CC3CCCO3)c2C)s1 (centres undefined)	102.5	99.8	0.55	37.8*	.	1.2
Cn1c(=O)[nH]c(=O)c2c1nc(CN1CCN(c3cccc(Cl)c3)CC1)n2CCCc1ccccc1	82.4	95.2	.	57.1	-10.1	1.1
CN(c1ccccc1)S(=O)(=O)c1ccc(C(=O)Nc2nnc(-c3ccc(F)cc3)o2)cc1	2.0*	70.9	.	34.1*	-6.5	1.2
O=C(CCN1CCN(CCC(=O)c2ccccc2)CC1)c1ccccc1	95.7	92.7	.	1.2*	-0.3	1
CCc1cc(OCCCSc2nc(C)cc(=O)[nH]2)ccc1Cl	75.5	94.6	0	98.8	.	1.1
CCOc1ccc(NCc2nnc(SCC(=O)Nc3cc(C)on3)n2-c2ccccc2OC)cc1	65.0	79.8	-0.99	11.8*	5.8	1
CCOC(=O)Cn1c(-c2cccnc2Cl)nc2cc(Cl)c(Cl)cc21	.	.	-3.76*	.	.	.
Cc1ccc(S(=O)(=O)N2CCc3ccccc3C2CN2C(=O)c3ccccc3C2=O)cc1 (centres undefined)	.	.	-1.58	.	.	.
CC(=O)c1ccc(Nc2nc(NCCO)nc(OC(C(F)(F)F)C(F)(F)F)n2)cc1	62.4	103.5	-3.27*	58.2	.	1.4
COc1ccc(NC(=O)CSc2nnc(CNC(=O)COc3ccc(Cl)cc3)o2)c(OC)c1	93.3	44.4*	0.12	107.3	1.5	1.1
O=C(OCC(=O)N1CCc2ccccc21)C1=COCCO1	94.0	99.1	0.51	27.6*	-6.9	1.2
COc1ccc(CC(=O)NCc2ccco2)cc1OC	92.9	91.3	-0.59	81.7	.	1.1
COC(=O)C1=C(C(=O)OC)SC(=C2C(=S)C(C)(C)N(C(=O)CC(C)C)c3ccccc32)S1	76.4	92.2	-2.75	17.3*	.	1.2
COC(=O)C1=C(Nc2ccc(C)cc2)C=C(C)C(C(=O)OC)C1c1ccc(OC)cc1 (centres undefined)	66.8	62.2	-1.84	23.9*	.	1.3
CC(=O)Nc1ccc(-c2nnc(SCc3c(C)cc(C)cc3C)n2C)cc1	80.3	95.7	-1.08	100.0	.	1.3
COc1cccc(C(c2nnnn2Cc2ccccc2)N2CCN(C3CCCC3)CC2)c1OC (centres undefined)	87.5	102.2	-1.2	19.6*	-1.2	1
COc1cc(C(=O)N2CCN(c3cc(Cl)ccc3Cl)CC2)cc(OC)c1OC	42.6	53.2	.	33.2*	60.6*	0.4
CS(=O)(=O)Nc1cccc2cccnc12	89.9	90.0	-0.21	65.0	-2.9	1.1
COc1ccc(O)c(-c2cn[nH]c2-c2cccs2)c1	88.8	90.1	0	95.4	-0.6	1.2
CCOC(=O)C1=C(C)NC(=O)NC1c1ccc2c(c1)OCCO2 (centres undefined)	96.1	101.1	-0.47	83.6	4.1	1.1

From PubChem BioAssay
